Publication PMC4650901 (Scientific Reports, 2014)

Tests used:
caspase-9 = assay: Caspase-9 activity assay in HepG2 lysates; format: cell-based, human; settings: HepG2, 24 h; 2-DG 10, 20 mM; UA-4 2, 4 μM; 10 + 2, 20 + 4
Outline: (§1)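 Lysates were prepared from HepG2 cells treated 24 h with 2-DG (0, 10, 20 mM), test compound (0, 2, 4 μM) or combinations (10 + 2, 20 + 4). Lysates were incubated 4 h at 37°C with pNA substrate: Ac-DEVD-pNA (caspase-3), Ac-IETD-pNA (caspase-8) or Ac-LEHD-pNA (caspase-9). Absorbance at 405 nm, normalised to protein concentration.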

HepG2 cells [1] = assay: Lactate production assay; format: cell-based, human; settings: HepG2, 24 h; UA-4 2, 4 and 6 μM
Outline: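 HepG2 cells (3 × 10^5/well) treated 24 h with 2-DG (0, 10, 20, 40 mM), test compound (0, 2, 4, 6 μM) or combinations (10 + 2, 20 + 4, 40 + 6). Lactate in culture supernatant measured by kit at OD 530 nm and normalised to cell number. Medium background subtracted; means ± SD of triplicate wells.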

HepG2 cells [2] = assay: MTT assay for cell viability/proliferation, HepG2; format: cell-based; settings: Homo sapiens, HepG2, 24 h; for IC80: read-out: IC80 of glycolysis inhibitors; for IC50: read-out: IC50 HepG2
HepG2 cells [3] = assay: Intracellular ATP, luciferase-luciferin assay; format: cell-based, human; settings: HepG2, 24 h of treatment (method: 12-h incubation)
Outline: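 HepG2 cells seeded at 3 × 10^5/well and grown 24 h. Then incubated 12 h with 2-DG (0, 10, 20, 40 mM), test compound (0, 2, 4, 6 μM) or combinations (10 + 2, 20 + 4, 40 + 6). Cells PBS-washed, lysed on ice, and ATP read by luciferase–luciferin luminescence. Values normalised to protein and expressed as % of control mean.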

caspase-3 = assay: Caspase-3 activity assay in HepG2 lysates; format: cell-based, human; settings: HepG2, 24 h; 2-DG 10, 20 mM; UA-4 2, 4 μM; 10 + 2, 20 + 4
Outline: as §1

hexokinase (HK) = assay: Hexokinase activity assay in HepG2 cells; format: cell-based, human; settings: HepG2, 24 h
caspase-8 = assay: Caspase-8 activity assay in HepG2 lysates; format: cell-based, human; settings: HepG2, 24 h; 2-DG 10, 20 mM; UA-4 2, 4 μM; 10 + 2, 20 + 4
Outline: as §1

HepG2 cells [4] = assay: Annexin V-FITC/PI double staining, HepG2; format: cell-based, human; settings: HepG2, 24 h, single drug 2-DG (Fig. 5b: 40 mM)
Outline: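 HepG2 cells exposed 24 h to test compound, 2-DG, or both. 3 × 10^5 cells harvested, PBS-washed twice, stained with Annexin V-FITC and PI for 15 min in the dark, then analysed by flow cytometry. Quadrants: Annexin V−/PI− healthy, V+/PI− early apoptotic, V+/PI+ late apoptotic/necrotic, V−/PI+ necrotic. Three experiments.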

HepG2 cells [5] = assay: Cell cycle analysis by flow cytometry; format: cell-based, human; settings: HepG2, 24 h
Outline: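 Treatments: A-375 cells with test compound at 0, 1, 3, 5 μM; HepG2 cells untreated, 2-DG 20 mM, test compound 4 μM, or 20 mM + 4 μM; all 24 h. 1 × 10^6 cells washed twice in PBS and fixed overnight in 70% ice-cold ethanol. Stained 30 min at 4°C in the dark with 1% Triton X-100, 0.01% RNase, 0.05% PI. Flow cytometry, three experiments.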

HELF cells = assay: MTT assay, normal counterpart cell line HELF; format: cell-based; settings: Homo sapiens, 24 h, read-out: IC50 HELF
Outline: (§2)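 Cells grown in RPMI 1640 with 10% heat-inactivated FBS and penicillin/streptomycin at 37°C, 5% CO2. Plated at 1 × 10^4/well overnight, then treated 24 h with graded test compound (DMSO stock diluted in medium, 0.1% DMSO final; vehicle control 0.1% DMSO). MTT added 4 h in phenol-red-free, serum-free medium; formazan dissolved in DMSO; A492. IC50 = concentration giving 50% growth inhibition; ≥3 repeats.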

AGS cells = assay: MTT assay for cell viability/proliferation, AGS; format: cell-based; settings: Homo sapiens, 24 h, read-out: IC50 AGS
Outline: as §2

HeLa cells = assay: MTT assay for cell viability/proliferation, HeLa; format: cell-based; settings: Homo sapiens, 24 h, read-out: IC50 HeLa
Outline: as §2

A-375 cells = assay: MTT assay for cell viability/proliferation, A-375; format: cell-based; settings: Homo sapiens, A-375, 24 h, read-out: IC50 A-375
Outline: as §2

[6] = tested on: four cancer cell lines (HepG2, AGS, A-375, HeLa); assay: MTT assay, range over four cancer cell lines; format: cell-based; settings: Homo sapiens, read-out: IC50 to suppress cell proliferation
Outline: as §2

Compound | IC80 (HepG2 cells [2]) [µM] | IC50 (HepG2 cells [2]) [µM] | IC50 (HELF cells) [µM] | IC50 (AGS cells) [µM] | IC50 (HeLa cells) [µM] | IC50 (A-375 cells) [µM] | further results
O=CC[C@@H](O)[C@H](O)[C@H](O)CO [Compound 2-DG, 2-Deoxy-D-glucose] | 50000 |  |  |  |  |  | activity of caspase-9 (caspase-9): dose-dependently increased; lactate production (in words) (HepG2 cells [1]): decreased lactate production; intracellular ATP concentration (in words) (HepG2 cells [3]): slightly decreased; activity of caspase-3 (caspase-3): dose-dependently increased; total hexokinase (HK) activity (in words) (hexokinase (HK)): reduce the activity of hexokinase; activity of caspase-8 (caspase-8): dose-dependently increased; apoptosis (HepG2 cells [4]): 13.7%; cell cycle arrest (in words) (HepG2 cells [5]): cell cycle arrest in G2/M
N[C@@H](CS)C(=O)O [L-Cys, L-cysteine] | 15000 |  |  |  |  |  | 
c1ccc([C@H]2CN3CCSC3=N2)cc1 [LM, levamisole] | 2500 |  |  |  |  |  | 
CC(=O)O[C@H]1C(=O)[C@@]2(C)[C@H]([C@H](OC(=O)c3ccccc3)[C@]3(O)C[C@H](OC(=O)[C@H](O)[C@@H](NC(=O)c4ccccc4)c4ccccc4)C(C)=C1C3(C)C)[C@]1(OC(C)=O)CO[C@@H]1C[C@@H]2O [Paclitaxel] |  | 10.32 ± 0.02 | 7.17 ± 0.08 | 9.24 ± 0.13 | 6.62 ± 0.21 | 8.56 ± 0.07 | 
C[C@H]1[C@H](C)CC[C@]2(C(=O)O)CC[C@]3(C)C(=CC[C@@H]4[C@@]5(C)CC[C@H](O)C(C)(C)[C@@H]5CC[C@]43C)[C@H]12 [UA, 3β-hydroxy-urs-12-en-28-oic acid] |  | 68.8 ± 3.71 | 21.3 ± 1.76 | 43.2 ± 2.13 | 33.1 ± 0.63 | 57.6 ± 3.21 | IC50 [6]: 33.1 to 68.8 µM
